In series [1] the test system is Pseudomonas aeruginosa. The series can be described thus: Antibacterial activity against Pseudomonas aeruginosa ATCC 27853 assessed as bacterial growth inhibition incubated for 18 to 24 hrs by broth microdilution method. The settings on record: time 18-24 hrs. The format is functional. Summed up:
(§1)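 CLSI broth microdilution. Overnight starter cultures (single colony, MHBII, 37 °C, shaking 18–24 h) were diluted by OD600 to 10^6 CFU/mL in MHBII. Two-fold dilutions from […] were made from 10 mg/mL DMSO stocks, then incubated 37 °C for 18-24 h. The MIC was the lowest concentration with no visible growth. Three independent runs, duplicate samples.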

Series [2] deals with Staphylococcus aureus. The experiment in a line: Antibacterial activity against Staphylococcus aureus ATCC 29213 assessed as bacterial growth inhibition incubated for 18 to 24 hrs by broth microdilution method. It counts as functional. To be noted: time 18-24 hrs. In a few lines: as §1
In general terms: Broth dilution looks for growth in wells or tubes with falling amounts of substance.

Series [3] has as its system Escherichia coli. The experiment in a line: Antibacterial activity against Escherichia coli ATCC 25922 assessed as bacterial growth inhibition incubated for 18 to 24 hrs by broth microdilution method. The format is functional. The settings on record: time 18-24 hrs. Summed up:
as §1

For series [4], the system named is Acinetobacter baumannii. The experiment in a line: Antibacterial activity against Acinetobacter baumannii BAA-1605 assessed as bacterial growth inhibition incubated for 18 to 24 hrs by broth microdilution method. The format is functional. To be noted: time 18-24 hrs. Summed up: as §1
Series [5] has as its system Klebsiella pneumoniae. The series can be described thus: Antibacterial activity against Klebsiella pneumoniae BAA 1705 assessed as bacterial growth inhibition incubated for 18 to 24 hrs by broth microdilution method. The format is functional. To be noted: time 18-24 hrs. In a few lines:
as §1

For series [6], the system named is Staphylococcus aureus. The series can be described thus: Antibacterial activity against methicillin resistant Staphylococcus aureus NRS 186 assessed as bacterial growth inhibition incubated for 18 to 24 hrs by broth microdilution method. To be noted: time 18-24 hrs. The format is functional. Summed up: (§2)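 CLSI broth microdilution in MHBII; overnight starter cultures (single MHA colony, 37 °C, shaking) adjusted by OD600 to 10^6 CFU/mL. Compounds from DMSO stocks (10 mg/mL), two-fold series 64–0.5 mg/L. Incubation 37 °C, 18-24 h. MIC = lowest concentration with no visible growth. Three independent determinations, each in duplicate.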

Series [7] concerns Staphylococcus aureus. The series can be described thus: Antibacterial activity against methicillin resistant Staphylococcus aureus NRS 191 assessed as bacterial growth inhibition incubated for 18 to 24 hrs by broth microdilution method. The format is functional. The settings on record: time 18-24 hrs. In a few lines:
as §2

Series [8] relates to Staphylococcus aureus. The series can be described thus: Antibacterial activity against vancomycin resistant Staphylococcus aureus […] 4 assessed as bacterial growth inhibition incubated for 18 to 24 hrs by broth microdilution method. The settings on record: time 18-24 hrs. The format is functional. Summed up: as §2
Series [9] has as its system Staphylococcus aureus. The series can be described thus: Antibacterial activity against methicillin sensitive Staphylococcus aureus ATCC 29213 assessed as bacterial growth inhibition incubated for 18 to 24 hrs by broth microdilution method. The format is functional. The settings on record: time 18-24 hrs. In a few lines:
as §2

Series [10] deals with Staphylococcus aureus. The experiment in a line: Antibacterial activity against methicillin resistant Staphylococcus aureus NRS 192 assessed as bacterial growth inhibition incubated for 18 to 24 hrs by broth microdilution method. The format is functional. To be noted: time 18-24 hrs. In a few lines:
as §2

Series [11] concerns Staphylococcus aureus. The experiment in a line: Antibacterial activity against methicillin resistant Staphylococcus aureus NRS 129 assessed as bacterial growth inhibition incubated for 18 to 24 hrs by broth microdilution method. To be noted: time 18-24 hrs. It counts as functional. In a few lines:
as §2

Series [12] deals with Staphylococcus aureus. The experiment in a line: Antibacterial activity against vancomycin resistant Staphylococcus aureus […] 12 assessed as bacterial growth inhibition incubated for 18 to 24 hrs by broth microdilution method. The format is functional. The settings on record: time 18-24 hrs. In a few lines:
as §2

The test system of series [13] is Staphylococcus aureus. The experiment in a line: Antibacterial activity against methicillin resistant Staphylococcus aureus NRS 193 assessed as bacterial growth inhibition incubated for 18 to 24 hrs by broth microdilution method. The format is functional. The settings on record: time 18-24 hrs. Summed up: as §2
For series [14], the system named is Staphylococcus aureus. The series can be described thus: Antibacterial activity against methicillin resistant Staphylococcus aureus NRS 198 assessed as bacterial growth inhibition incubated for 18 to 24 hrs by broth microdilution method. The format is functional. To be noted: time 18-24 hrs. Summed up: as §2
For series [15], the system named is Staphylococcus aureus. The series can be described thus: Antibacterial activity against methicillin resistant Staphylococcus aureus NRS 194 assessed as bacterial growth inhibition incubated for 18 to 24 hrs by broth microdilution method. The settings on record: time 18-24 hrs. It counts as functional. In a few lines: as §2
The subject of series [16] is Staphylococcus aureus. The series can be described thus: Synergistic antibacterial activity against Staphylococcus aureus ATCC 29213 assessed as bacterial growth inhibition incubated for 24 hrs in presence of (S)-8''-Bromo-1-ethyl-1'-methyl-2,12''-dioxo-12''H-dispiro[indoline-3,4'-pyrrolidine-2',6''-indolo[2,1-b]quinazoline]-3',3'-dicarbonitrile by checkerboard assay. It counts as functional. Summed up: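 Checkerboard in 96-well plates: two-fold serial dilutions, one agent along abscissa, partner antibiotic along ordinate. Wells received ~10⁵ CFU/mL S. aureus ATCC 29213 in MHBII. Incubation 37 °C, 24 h. ΣFIC = FIC A + FIC B, each FIC being combination MIC divided by MIC alone.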

Series [17] deals with Staphylococcus aureus. The experiment in a line: Antibacterial activity against methicillin resistant Staphylococcus aureus NRS 119 assessed as bacterial growth inhibition incubated for 18 to 24 hrs by broth microdilution method. The format is functional. To be noted: time 18-24 hrs. In a few lines:
as §2

The nature of series [18]: Selectivity ratio of CC50 for African green monkey Vero cells to MIC against Staphylococcus aureus ATCC 29213. The format is toxicity, cell-based.
In series [19] the test system is Vero. The experiment in a line: Cytotoxicity against African green monkey Vero cells assessed as cell viability incubated for 72 hrs by MTT assay. It counts as toxicity, cell-based. The settings on record: chlorocebus sabaeus. Summed up:
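MTT assay on Vero cells, ~10^3 cells/well, 37 °C, 5% CO2. Compound was added at 24 h (100-12.5 μg/mL) for 72 h, then MTT for 4 h at 37 °C. Formazan was dissolved in DMSO and read at 540 nm. CC50 was the lowest concentration giving 50% viability loss. Doxorubicin positive control; triplicate.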

Setting [20] is: Staphylococcus aureus, ATCC 29213, read-out: MIC.

Converted amounts (≈) assume the structure as drawn. A value given as a limit tells only on which side of the number the result lay.

Usually MIC stands for the smallest concentration in the dilution series that meets the test's criterion for growth inhibition.

As for `CCN1C(=O)[C@]2(c3cc(Cl)ccc31)C(Cc1c[nH]c3ccccc13)NC1(c3cc(Cl)ccc3-n3c1nc1ccccc1c3=O)C2(C#N)C#N` (stereo not given in full), the MIC in series [1] is above 64 µg/mL; in series [2] (setting [20]) it was 0.25 µg/mL (≈ 0.366 µM); in [3], above 64 µg/mL; in series [4], above 64 µg/mL; in series [5], above 64 µg/mL.

`C[C@H]1COc2c(N3CCN(C)CC3)c(F)cc3c(=O)c(C(=O)O)cn1c23` [LEVOFLOXACIN ANHYDROUS]: the MIC in series [6] is 4 µg/mL (≈ 11.1 µM); in series [7], 16 µg/mL (≈ 44.3 µM); in [8] it was above 64 µg/mL; in series [9], 0.125 µg/mL (≈ 0.346 µM); in series [10], 4 µg/mL (≈ 11.1 µM); in series [2] (setting [20]) it was 0.125 µg/mL (≈ 0.346 µM). In addition, the MIC in series [2] was determined as 0.25 µg/mL (≈ 0.692 µM); in series [11] it was 0.25 µg/mL (≈ 0.692 µM); in [12], 32 µg/mL (≈ 88.6 µM); in [13], 32 µg/mL (≈ 88.6 µM); in series [14], 32 µg/mL (≈ 88.6 µM); in series [15], 0.125 µg/mL (≈ 0.346 µM). Also, the MIC in series [5] worked out at 64 µg/mL (≈ 177 µM); in series [16], 0.125 µg/mL; in series [17], 16 µg/mL (≈ 44.3 µM).

Take `CCCCCCCCCC(=O)N[C@@H](Cc1c[nH]c2ccccc12)C(=O)N[C@H](CC(N)=O)C(=O)N[C@@H](CC(=O)O)C(=O)N[C@@H]1C(=O)NCC(=O)N[C@@H](CCCN)C(=O)N[C@@H](CC(=O)O)C(=O)N[C@H](C)C(=O)N[C@@H](CC(=O)O)C(=O)NCC(=O)N[C@H](CO)C(=O)N[C@@H]([C@H](C)CC(=O)O)C(=O)N[C@@H](CC(=O)c2ccccc2N)C(=O)O[C@@H]1C`: the minimum inhibitory concentration (MIC) in series [2] (setting [20]) is 1 µg/mL (≈ 0.617 µM); in series [16] it was 1 µg/mL.

Regarding `CCN1C(=O)[C@]2(c3ccccc31)C(Cc1ccccc1)NC1(c3cc(Br)ccc3-n3c1nc1ccccc1c3=O)C2(C#N)C#N` (stereo not given in full), the MIC in series [1] was above 64 µg/mL; in [2] (setting [20]) it was 0.25 µg/mL (≈ 0.383 µM); in [3] it was above 64 µg/mL; in [4], above 64 µg/mL; in series [5] it was above 64 µg/mL.

On to `CCN1C(=O)[C@@]2(CN(C)C3(c4cc(I)ccc4-n4c3nc3ccccc3c4=O)C2(C#N)C#N)c2ccccc21` (stereo not given in full), for which the MIC was above 64 µg/mL in series [1]; 0.25 µg/mL (≈ 0.4 µM) in [2] (setting [20]); above 64 µg/mL in series [3]; above 64 µg/mL in [4]; above 64 µg/mL in series [5].

For the molecule `CC(C)(O/N=C(\C(=O)N[C@@H]1C(=O)N2C(C(=O)[O-])=C(C[n+]3ccccc3)CS[C@H]12)c1csc(N)n1)C(=O)O` [CEFTAZIDIME], the MIC is 8 µg/mL (≈ 14.6 µM) in series [2] (setting [20]) and 8 µg/mL in [16].

`CN(C)c1ccc(O)c2c1C[C@H]1C[C@H]3[C@H](N(C)C)C(O)=C(C(N)=O)C(=O)[C@@]3(O)C(O)=C1C2=O` [MINOCYCLINE]: the MIC stood at 0.125 µg/mL (≈ 0.273 µM) in [2] (setting [20]) and 0.125 µg/mL in series [16].

In the case of `CCN1C(=O)[C@@]2(CN(C)C3(c4cc([N+](=O)[O-])ccc4-n4c3nc3ccccc3c4=O)C2(C#N)C#N)c2ccccc21` (stereo not given in full), the minimal inhibitory concentration (MIC) was above 64 µg/mL in series [1]; 0.25 µg/mL (≈ 0.46 µM) in series [2] (setting [20]); above 64 µg/mL in [3]; above 64 µg/mL in series [4]; above 64 µg/mL in series [5]. In series [18], the selectivity ratio is below 10.

In the case of `CCN1C(=O)[C@@]2(CN(C)C3(c4cc(OC)ccc4-n4c3nc3ccccc3c4=O)C2(C#N)C#N)c2ccccc21` (stereo not given in full), the MIC in [6] is 0.5 µg/mL (≈ 0.946 µM); in series [1], above 64 µg/mL; in series [7], 0.25 µg/mL (≈ 0.473 µM); in series [8], 0.5 µg/mL (≈ 0.946 µM); in series [9], 0.5 µg/mL (≈ 0.946 µM); in [10] it was 0.5 µg/mL (≈ 0.946 µM). Moreover, the minimal inhibitory concentration (MIC) is 0.125 µg/mL (≈ 0.236 µM) in series [2] (setting [20]); 0.25 µg/mL (≈ 0.473 µM) in series [11]; above 64 µg/mL in series [3]; above 64 µg/mL in series [4]; 8 µg/mL (≈ 15.1 µM) in series [12]; 0.5 µg/mL (≈ 0.946 µM) in [13]. Further, the MIC is 0.5 µg/mL (≈ 0.946 µM) in series [14], 0.5 µg/mL (≈ 0.946 µM) in series [15], above 64 µg/mL in [5] and 0.25 µg/mL (≈ 0.473 µM) in [17]. Further, in [18], the selectivity ratio is above 80. Besides, the Activity result in [19] was “Non-Toxic”.
